Assay outcomes from PubChem BioAssay.
VIM-2 inhibitor: VIM-2 metallo-beta-lactamase inhibitors, primary screen, biochemical, epi-absorbance readout, Pseudomonas aeruginosa enzyme; hit rate 0.89% among 290,000; inhibition, % at 5.6 µM; purified VIM-2, nitrocefin hydrolysis, epi-absorbance fluorescence;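 active = inhibition above the mean of all tested compounds plus 3 SD, cutoff set per screening run, cut at about 7.5% in these data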;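 note: red hydrolysis product quenches plate fluorescence so inhibitors raise well fluorescence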
sPLA2-III inh: human group III sPLA2 inhibitors, primary screen, biochemical, QFRET, BODIPY PC-A2 liposome substrate. Group 3 secretory phospholipase A2 (Homo sapiens), Q9NZ20. QFRET BODIPY PC-A2 liposome hydrolysis, fluorescence. inhibition, % at 12.2 µM. hit rate 0.56% among 370,000. AID 743126, 2013;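 active = inhibition above mean plus 3 SD of compounds lying within the high and low control bounds, cut at about 19% in these data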
Target sequence (Q9NZ20 whole entry, looked up): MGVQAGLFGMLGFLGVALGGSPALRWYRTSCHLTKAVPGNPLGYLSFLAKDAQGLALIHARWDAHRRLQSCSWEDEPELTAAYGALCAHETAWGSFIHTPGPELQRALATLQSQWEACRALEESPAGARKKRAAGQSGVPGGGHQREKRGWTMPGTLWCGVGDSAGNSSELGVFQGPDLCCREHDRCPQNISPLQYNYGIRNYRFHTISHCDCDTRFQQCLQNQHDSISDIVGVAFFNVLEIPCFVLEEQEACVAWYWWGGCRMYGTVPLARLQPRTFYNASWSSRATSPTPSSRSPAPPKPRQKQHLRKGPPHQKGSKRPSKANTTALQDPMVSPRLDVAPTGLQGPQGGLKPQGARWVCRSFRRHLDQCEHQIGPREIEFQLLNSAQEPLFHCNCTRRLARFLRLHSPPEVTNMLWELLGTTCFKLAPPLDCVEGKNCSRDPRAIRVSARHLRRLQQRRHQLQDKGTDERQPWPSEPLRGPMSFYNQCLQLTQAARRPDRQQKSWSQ
PfM18AAP inh: PfM18AAP inhibitors, malaria aminopeptidase, primary screen, biochemical, QFRET, recombinant enzyme | inhibition, % at 7.35 µM | H-Glu-NHMec fluorogenic cleavage | hit rate 1.2% among 290,000;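 active = inhibition above the campaign mean inhibition over all tested compounds plus 3 SD, cut at about 28% in these data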
IMP-1 inh: IMP-1 metallo-beta-lactamase inhibitors, primary screen, biochemical, epi-absorbance readout, Pseudomonas aeruginosa enzyme; purified IMP-1, nitrocefin hydrolysis, epi-absorbance fluorescence; hit rate 0.45% among 290,000; inhibition, % at 5.6 µM;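 active = inhibition above the mean plus 3 SD of all compounds in the same screening run, cut at about 4.5% in these data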
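system = purified recombinant IMP-1 beta-lactamase | amount = 0.2 nM IMP-1, as dispensed | medium = HEPES buffer pH 7.1 with ZnSO4 and Brij 35 | times = 25 °C, 15 min preincubation, 25 min reaction | detection = plate fluorescence quenching by hydrolysis product, ex 480/em 530 nm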
hGIII sPLA2 conf: human group III sPLA2 inhibitors, confirmation, biochemical, QFRET, triplicate; shares compounds with sPLA2-III inh; recombinant hGIII-sPLA2, BODIPY PC-A2 QFRET fluorescence; inhibition, % at 12.2 µM; hit rate 34% among 2,000;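 active = mean inhibition across triplicates above the hit cutoff set in the earlier primary screen, cut at about 19% in these data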
BODIPY interf: 535nm fluorescence optical interference, confirmation, artefact control for HGIII-sPLA2 inhibitor project, biochemical, QFRET. hit rate 8.5% among 2,000. shares compounds with sPLA2-III inh. BODIPY FL product fluorescence interference. inhibition, % at 12.2 µM. AID 743282, 2014;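 active = average inhibition above the solvent-only control mean plus 3 SD, cut at about 6% in these data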
535nm interf DR: 535nm fluorescence optical interference, dose response, artefact control for HGIII-sPLA2 inhibitor project, biochemical, QFRET | shares compounds with sPLA2-III inh | IC50, µM | AID 743455, 2014 | 240 tested, under 10 active | BODIPY FL product fluorescence interference, cell-free;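 active = IC50 at or below 10 µM; inactive = IC50 above 10 µM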
Numbers stand for hits; i = inactive; nt = no result shown. Most compounds without a hit are left out; they make up all but 2.4% or so of the library.

SMILES	VIM-2 inhibitor	sPLA2-III inh	PfM18AAP inh	IMP-1 inh	hGIII sPLA2 conf	BODIPY interf	others
COC(=O)c1ccc(NC(=O)CNCc2ccncc2)cc1	i	21	i	i	i	i
Cc1ccccc1NC(=S)NCC(c1cccnc1)N1CCOCC1 (centres undefined)	i	i	i	i	nt	nt
O=C(O)C(Cc1ccccc1)N1C(=O)c2ccccc2C1=O (centres undefined)	i	i	i	i	nt	nt
C=CCNC(=S)NNc1nc2c(c(=O)[nH]1)C1(CCCC1)Cc1ccccc1-2	i	i	i	i	nt	nt
O=C(OCC#CCSc1nnc(-c2ccc(F)cc2)o1)c1ccc(F)cc1	nt	i	nt	nt	nt	nt
Oc1cccc(NC(=S)Nc2ccc(SC(F)F)cc2)c1	i	35.2	i	i	i	i
CC/C(=N/NC(=O)c1ccccc1)c1ccc(OCCN2CCOCC2)cc1	i	i	i	i	nt	nt
O=C(NNC(=O)c1cc2cc(Br)ccc2oc1=O)c1ccc(O)cc1O	i	20	i	i	26	i
CCc1cccc(CC)c1NC(=S)NCC(c1cccnc1)N1CCOCC1 (centres undefined)	i	24	i	i	i	i
N#CC1(Nc2cccc(Br)c2)C(=O)Nc2ccccc21 (centres undefined)	i	21.9	i	i	i	i
COc1ccc([C@H]2CC(=O)c3c(O)cc(O)cc3O2)cc1O	i	i	i	i	nt	nt
COc1ccccc1NC(=O)c1c(C)cc(=O)oc1C	i	i	i	i	nt	nt
O=C(NNC(=S)Nc1ccccc1Cl)c1ccccc1Cl	i	25.6	i	i	34.6	i	535nm interf DR=i
Cc1ccc(C(=O)Nc2nc(C(N)Cc3ccc(C(F)(F)F)cc3)cs2)cc1 (centres undefined)	nt	23	nt	nt	i	i
COC(=O)c1c(C(=O)OC)c(-c2ccc(F)cc2)n2c1CSC2	i	i	i	i	nt	nt
CCCCC(=O)Oc1cc(C)[nH]c(=O)c1[N+](=O)[O-]	i	21	i	i	i	i
CCOc1ccc2c(c1)C(NC(C)=O)C(=O)N2CCN1CCOCC1 (centres undefined)	i	i	i	i	nt	nt
O=C(c1cccs1)N1CC[C@H]2[C@H](CCCN2Cc2cc(F)cc(F)c2)C1	nt	i	nt	nt	nt	nt
O=[N+]([O-])c1cc(C(F)(F)F)cc([N+](=O)[O-])c1N1CCCNCC1	i	i	i	i	nt	nt
CCn1cc(C(=O)Nc2sc(C)c(C)c2C(=O)OC)cn1	i	20.3	i	i	i	i
O=C(Nc1ccccc1)C(CCCCN1C(=O)c2ccccc2C1=O)N1C(=O)c2ccccc2C1=O (centres undefined)	nt	i	nt	nt	nt	nt
C=C(C)CC1N(c2cccc(OC)c2)C(=O)C2C(C(=O)O)C3C=CC21O3 (centres undefined)	i	i	i	i	nt	nt
CC12C(=O)N(NC(=O)c3ccncc3)C(=O)C1C1C=CC2C1 (centres undefined)	i	21	i	i	i	i
COC(=O)C1=C(C)NC2=C(C(=O)CC(C)(C)C2)C1c1cnn(C)c1C (centres undefined)	i	21	i	i	i	i
CN(C1=C(NC(=O)c2ccc(Cl)cc2)C(=O)c2ccccc2C1=O)c1ccccc1	i	44.0	i	i	48.8	7.6
SMILES	VIM-2 inhibitor	sPLA2-III inh	PfM18AAP inh	IMP-1 inh	hGIII sPLA2 conf	BODIPY interf	others
COC(=O)c1cnn(-c2ccc(Cl)cc2)c1/C=N/NC(N)=S	i	25	i	i	i	i
NC(c1ccccc1)c1csc(NC(=O)NCCc2ccccc2)n1 (centres undefined)	nt	25.1	nt	nt	i	i
N#Cc1c(N(CCO)CCO)nc(N)c2c(N)nc3c(c12)CC(=O)N3CC1CCCO1 (centres undefined)	i	i	i	i	nt	nt
CCCCCCCCCc1conc1C(=O)/C=C/c1ccco1	nt	24	nt	nt	i	i
COc1ccc(N(C(=O)c2cccc(OC)c2OC)C2C=CS(=O)(=O)C2)cc1 (centres undefined)	i	24	i	i	i	i
CCOC(=O)CC[C@@]1(C(=O)OCC)C[C@@H](CC(=O)NCCCN2CCCC2=O)C(=O)N2CCCC=C21	nt	i	nt	nt	nt	nt
OC1CN=C2CCCc3c2n(c2ccc(Cl)cc32)C1 (centres undefined)	i	i	i	i	nt	nt
O=C(Nc1ncc2c(n1)-c1ccccc1CC2)c1cccc(Cl)c1	i	i	i	i	nt	nt
COc1ccc2oc(C(=O)Nc3nc(-c4ccccn4)cs3)c(C)c2c1	nt	22	nt	nt	25	i
O=C(CN1CCCCC1)Nc1ccc(S(=O)(=O)c2ccc(NC(=O)CN3CCCCC3)cc2)cc1	nt	i	nt	nt	nt	nt
CCOCCCn1c(SC(C(=O)Nc2cc(C)ccc2C)c2ccccc2)nnc1-c1ccc(Cl)cc1 (centres undefined)	i	19.6	i	i	i	i
Cc1ccc(NC(=S)NCc2cccnc2)cc1	i	i	i	i	nt	nt
O=C(CSc1nnc(Cn2nnc(-c3ccccc3)n2)n1-c1ccccc1)Nc1ccc(F)cc1	i	i	i	i	nt	nt
O=C1/C(=C\c2ccco2)SC(=S)N1c1ccccc1	i	i	i	i	nt	nt
CCn1cc(C2C3=C(CC(C)(C)CC3=O)N(c3ccccc3)C3=C2C(=O)CC(C)(C)C3)c(C)n1	i	i	i	i	nt	nt
O=C(COC(=O)Cn1nnc(-c2ccccc2)n1)Nc1cc(F)ccc1F	nt	i	nt	nt	nt	nt
COc1ccc(Cn2c(-c3ccco3)nc3c(c(=O)c4ccccc4n3C)c2=O)cc1	i	i	i	i	nt	nt
O=C(Nc1nc(-c2ccccn2)cs1)c1ccc(Br)s1	i	38	i	i	27	i
CCOC1(c2ccccc2)OC(=O)c2ccccc21 (centres undefined)	i	22.1	i	i	i	i
C#CCOCCOCCOCCNc1nc(N2CCN(C(=O)[C@H](CCCCN)n3cc([C@@H](N)C(C)CC)nn3)CC2)nc(N2CCN(C(=O)[C@H](CCCCN)n3cc([C@@H](N)C(C)CC)nn3)CC2)n1 (some centres undefined)	nt	20	nt	nt	i	i
Cc1ccc(-c2cnc(N)n2C)cc1C	i	20	i	i	i	i
Cc1ccc(C(=O)N/C(=C/c2ccco2)C(=O)NCCCn2ccnc2)cc1	i	i	i	i	nt	nt
C[C@H](NC(=O)c1[nH]cnc1C(=O)Nc1ccccc1F)c1ccccc1	nt	i	nt	nt	nt	nt
CCCNC(=O)CN(c1cccc(F)c1)S(C)(=O)=O	i	20	i	i	i	i
